In PMC7862202 (Clinical Pharmacokinetics, 2020):

Legend:
[1] = cited from earlier work
[2] = cited from earlier work; remark: listed apart in the source
[3] = cited from earlier work; remark: listed apart in the source
[4] = Population pharmacokinetic model; format: in vivo, human; conditions: for Variability in CL/F explained by albumin: albumin as covariate in the final model
Method in brief: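 Plasma measured by two validated LC/MS methods, combined range 0.1–2500 ng/mL. Inter-individual effects multivariate normal; residual error additive, proportional or mixed. Covariates tested on CL/F and V1/F in two steps. 1000 bootstrap replicates with replacement; 1000-replicate prediction-corrected VPC.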

human plasma proteins = conditions: cited from earlier work
[5] = test system: patients with locally advanced or metastatic ALK-positive NSCLC; conditions: 180 mg qd with a 7-day lead-in at 90 mg qd; crizotinib-refractory patients; cited from earlier work
[6] = test system: patients with ALK + NSCLC who are ALK inhibitor naive; conditions: first interim analysis, blinded independent review committee; cited from earlier work
[7] = cited from earlier work; remark: listed apart in the source
[8] = cited from earlier work; remark: listed apart in the source
EML4-ALK mutants = conditions: read-out: IC90 range for EML4-ALK mutants; cellular assays; cited from earlier work
[9] = cited from earlier work; remark: listed apart in the source
native EML4-ALK = conditions: read-out: IC90 for inhibition of native EML4-ALK; cellular assays; cited from earlier work
[10] = cited from earlier work; remark: listed apart in the source
[11] = single oral 180-mg radiolabeled dose, healthy volunteers

COc1cc(N2CCC(N3CCN(C)CC3)CC2)ccc1Nc1ncc(Cl)c(Nc2ccccc2P(C)(C)=O)n1 [brigatinib]
Enzymes metabolizing the remainder to inactive or minor metabolites [1]: primarily by cytochrome P450 (CYP) 3A and CYP2C8
Oral bioavailability [1]: orally bioavailable
Solubility [2]: high
Overall radiolabeled dose recovered as unchanged drug [3]: Approximately 50%
Administered dose recovered in feces [3, 11]: approximately 65%
Administered dose recovered in urine [3, 11]: ~25%
Unchanged brigatinib in feces [3, 11]: 41%
Unchanged brigatinib in urine [3, 11]: 86%
Variability in CL/F explained by albumin [4]: approximately 5%
Variability in CL/F explained by albumin ([4]; listed as Brigatinib): Albumin was included as a covariate on apparent clearance in the final population pharmacokinetic model, explaining approximately 5% of variability in apparent clearance.
Albumin covariate effect on CL/F, bootstrap median (2.5th to 97.5th percentile) ([4]; bootstrap of 1000 replicates): 0.656 (0.474–0.849)
CL/F, bootstrap median (2.5th to 97.5th percentile) ([4]; bootstrap of 1000 replicates): 10.6 (10.2–11.1) L/h
Mean transit time, bootstrap median (2.5th to 97.5th percentile) ([4]; bootstrap of 1000 replicates): 0.9 (0.8–1.0) h
Q1/F, bootstrap median (2.5th to 97.5th percentile) ([4]; bootstrap of 1000 replicates): 12.8 (10.5–16.2) L/h
Q2/F, bootstrap median (2.5th to 97.5th percentile) ([4]; bootstrap of 1000 replicates): 2.46 (1.09–4.76) L/h
V1/F, bootstrap median (2.5th to 97.5th percentile) ([4]; bootstrap of 1000 replicates): 208 (193–219) L
V2/F, bootstrap median (2.5th to 97.5th percentile) ([4]; bootstrap of 1000 replicates): 118 (83.6–147) L
V3/F, bootstrap median (2.5th to 97.5th percentile) ([4]; bootstrap of 1000 replicates): 82.3 (57.6–112) L
No. of transit compartments, bootstrap median ([4]; bootstrap of 1000 replicates, fixed): 2.35 (–)
Inter-individual variability of mean transit time, % (% CV) ([4]; final population PK model): 59 (7.5) %
Mean transit time, model estimate (% CV) ([4]; final population PK model): 0.9 (3.6) h
No. of transit compartments, model estimate ([4]; final population PK model, fixed at the population estimate): 2.35
Mean transit time, model estimate (% CV) ([4]; final population PK model, listed as Brigatinib): 0.9 h
Higher CL/F at 95th percentile of albumin vs median albumin ([4]; predicted, higher than a patient with the median albumin value): ~20%
Lower CL/F at 5th percentile of albumin vs median albumin ([4]; predicted, lower than a patient with the median albumin value): approximately 22%
Bound to human plasma proteins (human plasma proteins): approximately 90%
Median progression-free survival [5]: 16.7 months
12-month event-free rate [6]: 67%
Decrease in maximum plasma concentration following a high-fat meal [7]: 13%
Effect of a high-fat meal on AUC [7]: without a corresponding decrease in AUC
Increase in unbound brigatinib systemic exposure (AUC0–∞), severe hepatic impairment (Child–Pugh C) [8]: approximately 37%
IC90 (EML4-ALK mutants): 22 to 762 nM
Increase in unbound AUC0–∞, severe renal impairment vs normal renal function [9]: approximately twofold
IC90 (native EML4-ALK): 38 nM
Permeability [10]: high
